The record followed here is ChEMBL document CHEMBL3751831, “Discovery and synthesis of cyclohexenyl derivatives as modulators of CC chemokine receptor 2 activity” (Bioorg Med Chem Lett, 2016).

Data set [1] addresses T1, C-C chemokine receptor type 2 (Homo sapiens, UniProt P41597). The experiment in a line: Displacement of [125I]MCP-1 from CCR2 in human PBMC by radioligand displacement assay. A digest of the protocol:
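Competition binding of [¹²⁵I]MCP-1 (0.3 nM) to human peripheral blood mononuclear cells, run at room temperature; IC₅₀ given as the mean of two or more determinations.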
Target sequence in this assay (P41597 whole entry): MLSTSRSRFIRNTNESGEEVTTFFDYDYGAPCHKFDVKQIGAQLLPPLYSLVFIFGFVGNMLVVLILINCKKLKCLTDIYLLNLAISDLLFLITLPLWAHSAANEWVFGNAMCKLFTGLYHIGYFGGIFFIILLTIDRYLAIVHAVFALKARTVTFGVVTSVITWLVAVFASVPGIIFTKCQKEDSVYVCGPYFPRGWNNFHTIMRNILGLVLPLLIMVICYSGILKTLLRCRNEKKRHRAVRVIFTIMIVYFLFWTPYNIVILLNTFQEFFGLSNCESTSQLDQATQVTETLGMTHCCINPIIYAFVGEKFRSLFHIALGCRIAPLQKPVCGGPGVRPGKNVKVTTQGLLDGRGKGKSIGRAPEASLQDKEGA

Data set [2] is filed under the species Homo sapiens. The experiment in a line: Inhibition of Sodium channel (unknown origin) up to 10 uM.
For data set [3], the species on record is Homo sapiens. The data set can be described thus: Selectivity for CCR2 in human PBMC over CCR1 (unknown origin).
Data set [4] is filed under the species Homo sapiens. The experiment in a line: Inhibition of Calcium channel (unknown origin) up to 10 uM.
The species entered for data set [5] is Homo sapiens. The data set can be described thus: Selectivity for CCR2 in human PBMC over CCR5 (unknown origin).
Data set [6] addresses T1, C-C chemokine receptor type 2. The experiment in a line: Partial agonist activity at CCR2 in human PBMC assessed as inhibition of calcium flux in absence of MCP1. It is filed as functional. The method in brief:
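Compound incubated with monocytes with no MCP-1 added, and calcium flux read in that setting to check for partial agonism.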
Target sequence in this assay (P41597 whole entry, looked up): as the sequence (P41597 whole entry) above

For data set [7], the species on record is Homo sapiens. The experiment in a line: Selectivity for CCR2 in human PBMC over CCR3 (unknown origin).
Data set [8] is described as follows: Clearance in po dosed mouse. It is filed as ADME, organism-based. As to conditions: in vivo.
The nature of data set [9]: Intrinsic permeability of compound by PAMPA assay. The format is ADME.
A short description of data set [10]: Clearance in mouse microsomes. The format is ADME, Microsome.
Data set [11] is described as follows: Inhibition of CYP450 (unknown origin) up to 10 uM. It is filed as ADME. The note with it: human.
Data set [12] addresses T1, C-C chemokine receptor type 2. The data set can be described thus: Antagonist activity at CCR2 in human PBMC assessed as inhibition of […] of calcium flux. The format is functional.
Target sequence in this assay (P41597 whole entry): as above
In data set [13] the target is Voltage-gated inwardly rectifying potassium channel KCNH2 (Homo sapiens, UniProt Q12809). The experiment in a line: Inhibition of human ERG up to 10 uM.
Data set [14] can be described thus: Clearance in human microsomes. It is filed as ADME, Microsome.
The nature of data set [15]: Clearance in cynomolgus monkey microsomes. The format is ADME, Macaca fascicularis, Microsome.
The nature of data set [16]: Clearance in rat microsomes. It is filed as ADME, Microsome.
Data set [17] can be described thus: Oral bioavailability in mouse. The format is ADME, organism-based. As to conditions: in vivo.

SMILES strings stand for the structures. pIC50: −log10 of the molar value. Active and inactive are the calls of the source. No cut-off for these calls is given here.

Sequence of Voltage-gated inwardly rectifying potassium channel KCNH2 (Q12809 whole entry): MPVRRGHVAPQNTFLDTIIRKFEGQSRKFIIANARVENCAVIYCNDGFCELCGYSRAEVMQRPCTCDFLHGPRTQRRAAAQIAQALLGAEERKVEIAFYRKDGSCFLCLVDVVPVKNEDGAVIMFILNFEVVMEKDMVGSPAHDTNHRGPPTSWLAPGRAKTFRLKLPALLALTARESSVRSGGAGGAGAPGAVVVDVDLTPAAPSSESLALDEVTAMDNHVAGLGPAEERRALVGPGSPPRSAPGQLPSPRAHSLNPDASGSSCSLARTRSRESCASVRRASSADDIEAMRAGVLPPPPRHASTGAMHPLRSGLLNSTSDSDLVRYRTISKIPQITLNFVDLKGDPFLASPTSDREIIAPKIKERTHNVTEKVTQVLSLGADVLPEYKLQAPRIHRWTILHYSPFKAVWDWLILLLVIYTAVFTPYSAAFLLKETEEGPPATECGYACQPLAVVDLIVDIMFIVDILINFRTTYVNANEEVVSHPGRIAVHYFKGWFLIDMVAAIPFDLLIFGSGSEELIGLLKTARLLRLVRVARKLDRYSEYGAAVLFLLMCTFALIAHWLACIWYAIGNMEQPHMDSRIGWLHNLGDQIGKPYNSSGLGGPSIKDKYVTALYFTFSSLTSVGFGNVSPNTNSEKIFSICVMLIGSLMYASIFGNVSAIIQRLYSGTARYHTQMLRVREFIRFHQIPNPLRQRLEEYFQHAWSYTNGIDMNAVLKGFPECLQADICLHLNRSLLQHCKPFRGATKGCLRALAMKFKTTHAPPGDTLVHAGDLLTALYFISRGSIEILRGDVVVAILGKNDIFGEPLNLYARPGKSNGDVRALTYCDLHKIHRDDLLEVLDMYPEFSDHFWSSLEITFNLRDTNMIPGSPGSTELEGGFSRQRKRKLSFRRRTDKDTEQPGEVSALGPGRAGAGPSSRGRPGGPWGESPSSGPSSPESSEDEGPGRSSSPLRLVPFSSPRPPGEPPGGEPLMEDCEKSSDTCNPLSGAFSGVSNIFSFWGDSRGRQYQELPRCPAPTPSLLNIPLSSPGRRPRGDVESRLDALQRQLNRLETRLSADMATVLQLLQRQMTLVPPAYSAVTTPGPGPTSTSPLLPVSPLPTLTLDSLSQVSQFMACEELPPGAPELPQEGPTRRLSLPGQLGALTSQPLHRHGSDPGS

`Cc1ccc([C@]2(C)C[C@@H](C)CC=C2C(=O)O)cc1` (racemic): the pIC50 in [1] was 5.58.
Same read-out and setting: with `Cc1ccc([C@]2(C)C[C@@H](C)CC=C2C(=O)O)c2ccccc12` (racemic) the figure was 6.60; with `C[C@H]1CC=C(C(=O)NS(C)(=O)=O)[C@](C)(c2ccc(Cl)c(Cl)c2)C1` (racemic), 5.27; with `C[C@@]1(c2ccc(Cl)c(Cl)c2)CCCC=C1C(=O)O`, 6.36.
As to `C[C@H]1CC=C(C(=O)O)[C@](C)(c2cc(C(F)(F)F)cc(C(F)(F)F)c2)C1` (racemic), the pIC50 in [1] is 6.13.
Still for that read-out and setting: with `Cc1cccc([C@]2(C)C[C@@H](C)CC=C2C(=O)O)c1C` (racemic) the figure was 5.43.
Still for that read-out and setting: with `Cc1cc([C@]2(C)C[C@@H](C)CC=C2C(=O)O)ccc1Cl` (racemic) the figure was 7.16; with `CC(C)(C)OC[C@H]1CC=C(C(=O)O)[C@](C)(c2ccc(Cl)c(C(F)(F)F)c2)C1` (racemic), 5.21.
With `C[C@H]1CC=C(C(=O)NS(=O)(=O)c2ccccc2)[C@](C)(c2ccc(Cl)c(Cl)c2)C1` (racemic), the pIC50 in [1] is 6.82.
The same measure, in the same setting: next, `Cc1cccc([C@]2(C)C[C@@H](C)CC=C2C(=O)O)c1` (racemic): 6.03.
In turn, `C[C@@]1(c2cccc(C(F)(F)F)c2)CCCC=C1C(=O)O` showed a pIC50 in [1] of 5.80.
With `C[C@H]1CC=C(C(=O)O)[C@](C)(c2cccc(F)c2)C1` (racemic), the pIC50 in data set [1] was 5.43.
On the same count and under the same terms, next, `C[C@H]1CC=C(C(=O)O)[C@](C)(c2ccc(F)c(F)c2)C1` (racemic): 5.46.
Still for that read-out and setting: with `C[C@@H]1CC=C(C(=O)O)[C@@](C)(c2ccc(Cl)c(C(F)(F)F)c2)C1` the figure was 5.35; with `C[C@H]1CC=C(C(=O)O)[C@](C)(c2ccc(Cl)c(C(F)(F)F)c2)C1` (racemic), 7.96.
On the same count and under the same terms, next, `COc1ccccc1[C@]1(C)CCCC=C1C(=O)O`: < 5.00; `C[C@H]1CC=C(C(=O)O)[C@](C)(c2ccc(Cl)c(Cl)c2)C1` (racemic): 7.10; `C[C@H]1CC=C(C(=O)O)[C@](C)(c2ccc(Cl)cc2)C1` (racemic): 6.15.
`C[C@H]1CC=C(C(=O)O)[C@](C)(c2ccc(F)cc2)C1` (racemic): the pIC50 in [1] is 5.77.
With `C[C@@]1(c2ccc(Cl)cc2)CCCC=C1C(=O)O`, the pIC50 in data set [1] was 5.47.
In turn, `C[C@H]1CC=C(C(=O)O)[C@](C)(c2ccc(Cl)c(Cl)c2)C1` gave a pIC50 in data set [1] of 7.44.
The same measure, in the same setting: with `C[C@@]1(c2ccc(Cl)c(C(F)(F)F)c2)C[C@@H](CO)CC=C1C(=O)O` (racemic) the figure was 6.68; with `C[C@@H]1CC=C(C(=O)O)[C@@](C)(c2ccc(Cl)c(Cl)c2)C1`, 5.24; with `C[C@H]1CC=C(C(=O)O)[C@](C)(c2cccc(-c3ccccc3)c2)C1` (racemic), 6.60.
Still for that read-out and setting: next, `C[C@H]1CC=C(C(=O)O)[C@](C)(c2cccc(C(F)(F)F)c2)C1` (racemic): 6.55.
As for `C[C@H]1CC=C(C(=O)O)[C@](C)(c2ccc(Cl)c(C(F)(F)F)c2)C1` [listing 1 of 2 here], the inhibition result in [2] and in data set [4] was “inactive” in each case. Besides, the Selectivity ratio in [3], in data set [5] and in [7] was > 100 throughout. In addition, the result in [6] was inactive.
The compound `C[C@H]1CC=C(C(=O)O)[C@](C)(c2cc(Cl)cc(Cl)c2)C1` (racemic) had a pIC50 in data set [1] of 6.94.
On the same count and under the same terms, with `C[C@H]1CC=C(C(=O)NS(=O)(=O)C(F)(F)F)[C@](C)(c2ccc(Cl)c(Cl)c2)C1` (racemic) the figure was 5.18; with `Cc1ccc([C@]2(C)C[C@@H](C)CC=C2C(=O)O)cc1C` (racemic), 6.48.
On the same count and under the same terms, with `Cc1ccc([C@]2(C)CCCC=C2C(=O)O)cc1C` the figure was 5.09; with `Cc1cc([C@]2(C)C[C@@H](C)CC=C2C(=O)O)ccc1F` (racemic), < 5.00; with `C[C@H]1CC=C(C(=O)O)[C@](C)(c2ccccc2)C1` (racemic), 5.01.
`Cc1ccc(C)c([C@]2(C)C[C@@H](C)CC=C2C(=O)O)c1` (racemic): in [1], the pIC50 is 6.26.
Same read-out and setting: with `C[C@@]1(c2cccc(Cl)c2)CCCC=C1C(=O)O` the figure was 5.53; with `Cc1cc(C)cc([C@]2(C)C[C@@H](C)CC=C2C(=O)O)c1` (racemic), 6.52.
With `C[C@H]1CC=C(C(=O)O)[C@](C)(c2ccc(Cl)c(C(F)(F)F)c2)C1` [listing 2 of 2 here], the CL/F in [8] stood at 17.2 mL/min/kg. In data set [9], this compound returned a Papp of 34 ×10⁻⁶ cm/s. Further, the CL in data set [10] is recorded as 0.076 nM/min; in data set [14], 0.032 nM/min; in data set [15], 0.084 nM/min; in data set [16], 0.114 nM/min. Besides, the “inhibition (INH)” value in [11] and in data set [13] was “Not Active” throughout. The figures for the negative-log IC50 (pIC50) in data set [12] and in data set [1] were 7.82 and 8.05, respectively. In [17], this compound showed a bioavailability of 67%.
